The record followed here is ChEMBL document CHEMBL1141433, “Tauramamide, a lipopeptide antibiotic produced in culture by Brevibacillus laterosporus isolated from a marine habitat: structure elucidation and synthesis” (2007).

The structures appear in SMILES notation. In brackets after ≈: the same amount, converted by molar mass. Activity calls are given as the source filed them. No cut-off for these calls is given here.

Format in all cases: functional
Test [1] deals with Staphylococcus aureus. In words: Antimicrobial activity against methicillin-resistant Staphylococcus aureus by agar extract inclusion assay. An outline of the steps: (§1)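 Compound dissolved in DMSO or EtOH and mixed into Mueller Hinton agar cooled to 50 °C. Agar serially diluted 1:2 with more cooled agar. Pathogens spotted on the surface at about 2.5 × 10⁵ cells/mL inoculum. Plates incubated overnight at 37 °C and scored for growth inhibition to give the MIC.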

In test [2] the test system is Candida albicans. In words: Antimicrobial activity against Candida albicans by Alamar blue assay. An outline of the steps:
(§2)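 1:2 serial dilution in liquid culture; compound dissolved in DMSO or EtOH. Bacteria grown in TSB+ (5 g/L NaCl); C. albicans in Sabouraud or TSB+. Alamar Blue redox indicator read by colour: blue/purple means growth inhibited, bright pink means growth.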
In general terms: The colour change of resazurin is a common sign of viable cells or microbes.

Test [3] concerns Staphylococcus aureus. The experiment in a line: Antimicrobial activity against methicillin-resistant Staphylococcus aureus by Alamar blue assay. An outline of the steps: as §2
The subject of test [4] is Enterococcus sp. In words: Antimicrobial activity against Enterococcus sp. by Alamar blue assay. An outline of the steps: as §2
In test [5] the test system is Candida albicans. In words: Antimicrobial activity against Candida albicans by agar extract inclusion assay. An outline of the steps: as §1

Consider `CCOC(=O)[C@H](CCCNC(=N)N)NC(=O)[C@H](Cc1c[nH]c2ccccc12)NC(=O)[C@@H](CC(C)C)NC(=O)[C@H](CO)NC(=O)[C@@H](Cc1ccc(O)cc1)NC(=O)CCCCCC(C)C` [TAURAMAMIDE ETHYL ESTER], for which the MIC (usually the least concentration at which growth counts as inhibited) in test [1] stood at 9.4 µg/mL (≈ 10.5 µM); in test [2], 200 µg/mL (≈ 224 µM); in test [3], 25 µg/mL (≈ 28 µM); in test [4], 0.1 µg/mL (≈ 0.112 µM); in test [5] it was 75 µg/mL (≈ 84.1 µM).

`CC(C)CCCCCC(=O)N[C@H](Cc1ccc(O)cc1)C(=O)N[C@@H](CO)C(=O)N[C@H](CC(C)C)C(=O)N[C@@H](Cc1c[nH]c2ccccc12)C(=O)N[C@@H](CCCNC(=N)N)C(=O)O` [TAURAMAMIDE]: the MIC was 200 µg/mL (≈ 231 µM) in test [1], 0.1 µg/mL (≈ 0.116 µM) in test [4] and 50 µg/mL (≈ 57.9 µM) in test [5]. In addition, the outcome in test [2] and in test [3] was inactive.
